Assay results: ChEMBL document CHEMBL3272149, “Synthesis and antibacterial activity of some derivatives of tolypomycinone. Relationship between structure and activity in ansamycins” (J Med Chem, 1977)
≈ marks a conversion by molar mass, not a printed value. Calls of active or inactive are those of the source. The calls are words filed in the database; no cut-off is given here.

Columns and labels:
Staphylococcus aureus [1] = assay: Antibacterial activity against Staphylococcus aureus 209 P(FDA) assessed as inhibition of visible growth after 24 hrs by serial dilution method; format: functional
Klebsiella pneumoniae = assay: Antibacterial activity against Klebsiella pneumoniae Ottaviani assessed as inhibition of visible growth after 24 hrs by serial dilution method; format: functional
Escherichia coli = assay: Antibacterial activity against Escherichia coli MC/35 assessed as inhibition of visible growth after 24 hrs by serial dilution method; format: functional; conditions: MC/35, 24 h
[2] = system: Salmonella enterica subsp. enterica serovar Paratyphi B; assay: Antibacterial activity against Salmonella paratyphi B 0248 K assessed as inhibition of visible growth after 24 hrs by serial dilution method; format: functional
Outline: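 Broth tube serial dilution in Brain Heart Infusion medium; inoculum 10^6 cells/mL; incubation 24 h at 35 °C; MIC taken as the lowest antibiotic concentration that prevented visible growth.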

Staphylococcus aureus [3] = assay: Antibacterial activity against Staphylococcus aureus 209 P(FDA) assessed as inhibition of visible growth in simulated gastric juice at pH 1.3 after 1 to 4 hrs by serial dilution method; format: functional, organism-based
Outline: (§1)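 Compound dissolved in simulated gastric juice (pH 1.3) or simulated intestinal juice (pH 8.3). Samples were withdrawn at 1, 2 and 4 h and assayed for residual inhibitory activity against Staphylococcus.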

[4] = Stability in simulated gastric juice at pH 1.3; format: ADME; conditions: simulated gi fluid; outline: as §1
[5] = Stability in simulated intestinal juice at pH 8.3; format: ADME; conditions: simulated gi fluid; outline: as §1
Staphylococcus aureus [6] = assay: Antibacterial activity against Staphylococcus aureus 209 P(FDA) assessed as inhibition of visible growth in simulated intestinal juice at pH 8.3 after 1 to 4 hrs by serial dilution method; format: functional, organism-based; outline: as §1

Compound	MIC (Staphylococcus aureus [1]) [µg/mL]	MIC (Klebsiella pneumoniae) [µg/mL]	MIC (Escherichia coli) [µg/mL]	MIC [2] [µg/mL]	inhibition (Staphylococcus aureus [3])	Stability [4]	Stability [5]	inhibition (Staphylococcus aureus [6])
CO[C@H]1/C=C/O[C@@]2(C)Oc3c(C)c(O)c4c(O)c(cc(O)c4c3C2=O)NC(=O)/C(C)=C\C=C\[C@H](C)[C@H](O)[C@@H](C)[C@@H](O)[C@@H](C)[C@H](OC(C)=O)[C@@H]1C [RIFAMYCIN]	< 0.005	100 (≈ 143 µM)	100 (≈ 143 µM)	100 (≈ 143 µM)				
CO[C@H]1/C=C/O[C@@]2(C)Oc3c(C)c(O)c4c(O)c(c(/C=N/N5CCN(C)CC5)c(O)c4c3C2=O)NC(=O)/C(C)=C\C=C\[C@H](C)[C@H](O)[C@@H](C)[C@@H](O)[C@@H](C)[C@H](OC(C)=O)[C@@H]1C [RIFAMPIN]	0.025 (≈ 0.0304 µM)	25 (≈ 30.4 µM)	6 (≈ 7.29 µM)	12 (≈ 14.6 µM)				
COc1cc(CNC2=C3NC(=O)/C(C)=C\C(=O)[C@@H]4C[C@@H]4[C@H](O)[C@@H](C)[C@@H](O)[C@@H](C)[C@H](OC(C)=O)[C@H](C)[C@@H](OC)/C=C/O[C@@]4(C)Oc5c(C)c(O)c(c(c5C4=O)C2=O)C3=O)ccc1O	< 0.005	100 (≈ 116 µM)	100 (≈ 116 µM)	100 (≈ 116 µM)				
CO[C@H]1/C=C/O[C@@]2(C)Oc3c(C)c(O)c4c(c3C2=O)C(=O)C(NCc2ccsc2)=C(NC(=O)/C(C)=C\C(=O)[C@@H]2C[C@@H]2[C@H](O)[C@@H](C)[C@@H](O)[C@@H](C)[C@H](OC(C)=O)[C@@H]1C)C4=O	< 0.005	100 (≈ 122 µM)	12 (≈ 14.6 µM)	12 (≈ 14.6 µM)				
CO[C@H]1/C=C/O[C@@]2(C)Oc3c(C)c(O)c4c(c3C2=O)C(=O)C(NCCN2CCOCC2)=C(NC(=O)/C(C)=C\C(=O)[C@@H]2C[C@@H]2[C@H](O)[C@@H](C)[C@@H](O)[C@@H](C)[C@H](OC(C)=O)[C@@H]1C)C4=O	< 0.005	50 (≈ 59.7 µM)	12 (≈ 14.3 µM)	12 (≈ 14.3 µM)	Active	Stable	Stable	Active
